From ChEMBL document CHEMBL2069235, “Synthesis and biological evaluation of tyrosine modified analogues of the α4β7 integrin inhibitor biotin-R₈ERY” (Bioorg Med Chem, 2012)
Calls of active or inactive are those of the source. The calls are words filed in the database; no cut-off is given here. *1 amine or outer side, *2 acyl side, *3 side chain or, on linkers, in order; H or OH if unused. Where a SMILES comes first, the peptide text is derived from it. [ ]: non-standard residue; d: D form. The star is where a group is joined. X2 = CCc1ccc(-c2ccc(C[C@H](N[*:1])C(=O)[*:2])cc2)cc1; Biotin = O=C1N[C@H]2[C@H](CS[C@H]2CCCCC(=O)*)N1; X1 = O=C([C@H](Cc1ccc(C2CCCCC2)cc1)N[*:1])[*:2]; Bip = N[C@@H](Cc1ccc(-c2ccccc2)cc1)C(=O)O

Key:
Type in all cases: cell-based
Integrin alpha-4/beta-7 = target: T1, Integrin alpha-4/beta-7 (Mus musculus, UniProt P26011+Q00651); test: Inhibition of alpha4beta7 assessed as inhibition of Mn(2+)-activated adhesion of mouse TK-1 T cells to mouse MAdCAM-1 incubated for 1 hr by cell adhesion assay
T1 sequence (Q00651 whole entry): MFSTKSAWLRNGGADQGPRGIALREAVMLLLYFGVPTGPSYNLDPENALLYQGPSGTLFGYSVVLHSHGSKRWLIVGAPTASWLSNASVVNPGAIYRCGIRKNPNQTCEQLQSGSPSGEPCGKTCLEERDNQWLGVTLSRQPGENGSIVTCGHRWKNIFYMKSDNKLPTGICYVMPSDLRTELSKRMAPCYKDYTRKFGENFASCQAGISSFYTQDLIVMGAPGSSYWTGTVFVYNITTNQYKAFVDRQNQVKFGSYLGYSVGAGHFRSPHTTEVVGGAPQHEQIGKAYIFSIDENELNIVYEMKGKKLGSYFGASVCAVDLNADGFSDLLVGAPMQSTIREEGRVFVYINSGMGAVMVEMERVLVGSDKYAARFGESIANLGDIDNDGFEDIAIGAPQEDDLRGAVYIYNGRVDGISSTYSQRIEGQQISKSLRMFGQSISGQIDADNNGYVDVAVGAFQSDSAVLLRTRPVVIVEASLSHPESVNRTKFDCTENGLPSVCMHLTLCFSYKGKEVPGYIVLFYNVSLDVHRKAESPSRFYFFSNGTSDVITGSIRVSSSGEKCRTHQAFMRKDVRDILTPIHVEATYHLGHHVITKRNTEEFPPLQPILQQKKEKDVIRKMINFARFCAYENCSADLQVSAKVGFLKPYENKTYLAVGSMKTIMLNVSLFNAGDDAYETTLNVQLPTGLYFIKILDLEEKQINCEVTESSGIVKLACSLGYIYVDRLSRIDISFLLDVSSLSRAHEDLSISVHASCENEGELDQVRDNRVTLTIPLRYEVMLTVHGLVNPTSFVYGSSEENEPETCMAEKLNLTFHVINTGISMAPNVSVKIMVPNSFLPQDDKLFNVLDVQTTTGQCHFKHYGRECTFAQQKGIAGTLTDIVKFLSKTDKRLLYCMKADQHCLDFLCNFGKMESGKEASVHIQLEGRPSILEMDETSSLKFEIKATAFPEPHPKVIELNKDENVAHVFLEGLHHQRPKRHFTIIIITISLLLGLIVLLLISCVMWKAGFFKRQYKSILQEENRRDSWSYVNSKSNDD
T1 sequence (P26011 whole entry): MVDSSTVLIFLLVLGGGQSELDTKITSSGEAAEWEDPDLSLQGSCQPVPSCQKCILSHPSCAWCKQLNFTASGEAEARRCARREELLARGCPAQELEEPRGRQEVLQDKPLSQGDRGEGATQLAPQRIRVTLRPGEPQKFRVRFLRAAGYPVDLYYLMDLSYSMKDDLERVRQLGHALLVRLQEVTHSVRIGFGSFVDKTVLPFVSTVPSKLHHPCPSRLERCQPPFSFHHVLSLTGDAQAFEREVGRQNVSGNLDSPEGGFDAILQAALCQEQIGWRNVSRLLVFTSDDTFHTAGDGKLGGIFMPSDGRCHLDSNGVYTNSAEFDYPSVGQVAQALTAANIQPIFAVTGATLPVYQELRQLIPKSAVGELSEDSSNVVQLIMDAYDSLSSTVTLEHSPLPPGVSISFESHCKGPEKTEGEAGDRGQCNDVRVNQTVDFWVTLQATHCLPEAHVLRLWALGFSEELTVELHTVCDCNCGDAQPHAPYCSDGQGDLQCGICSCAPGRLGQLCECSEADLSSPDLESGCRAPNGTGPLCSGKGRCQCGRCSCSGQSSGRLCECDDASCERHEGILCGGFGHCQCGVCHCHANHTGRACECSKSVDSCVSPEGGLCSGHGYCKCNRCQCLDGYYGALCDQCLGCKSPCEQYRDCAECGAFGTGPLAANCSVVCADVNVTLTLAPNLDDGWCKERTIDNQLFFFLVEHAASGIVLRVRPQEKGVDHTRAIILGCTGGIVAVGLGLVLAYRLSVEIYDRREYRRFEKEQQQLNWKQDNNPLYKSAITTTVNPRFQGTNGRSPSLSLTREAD
Summary of the method: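 TK-1 cells (mouse AKR/Cum CD8+ α4β7+/α4β1− T lymphoma), cultured at 37 °C in RPMI 1640 with 10% FCS and 0.05 mM β-mercaptoethanol. HBSS/10 mM Hepes buffer; cells preincubated with peptide 1 h at room temperature, then activated with MnCl2 to 2 mM. Added at 10⁶ cells/well to glass slides coated with mouse MAdCAM-1-Fc (10 µg/ml, 4 °C overnight, FBS-blocked); adhesion 30 min at room temperature.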

[1] = target: T2, Integrin alpha-4/beta-7 (Mus musculus) (UniProt Q00651+P26011); test: Inhibition of alpha4beta7 assessed as inhibition of Mn(2+)-activated adhesion of mouse TK-1 T cells to mouse MAdCAM-1 at <5 to 10 uM incubated for 1 hr by cell adhesion assay
Summary of the method: (§1)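 TK-1 cells (mouse AKR/Cum α4β7+/α4β1− CD8 T lymphoma), grown at 37 °C in RPMI 1640 with 10% FCS and 0.05 mM β-mercaptoethanol, were washed and held 1 h at room temperature in HBSS/10 mM Hepes with peptide. They were then activated with 2 mM MnCl₂ and added at 10⁶ cells/well to glass slides coated with mouse MAdCAM-1-Fc (10 μg/ml, FBS-blocked). Adhesion ran 30 min.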

[2] = target: T2, Integrin alpha-4/beta-7 (Mus musculus); test: Inhibition of alpha4beta7 assessed as inhibition of Mn(2+)-activated adhesion of mouse TK-1 T cells to mouse MAdCAM-1 at 50 uM incubated for 1 hr by cell adhesion assay; summary of the method: as §1
[3] = target: T2, Integrin alpha-4/beta-7 (Mus musculus); test: Inhibition of alpha4beta7 assessed as inhibition of Mn(2+)-activated adhesion of mouse TK-1 T cells to mouse MAdCAM-1 at 100 uM incubated for 1 hr by cell adhesion assay; summary of the method: as §1
[4] = target: T2, Integrin alpha-4/beta-7 (Mus musculus); test: Inhibition of alpha4beta7 assessed as inhibition of Mn(2+)-activated adhesion of mouse TK-1 T cells to mouse MAdCAM-1 at 25 uM incubated for 1 hr by cell adhesion assay; summary of the method: as §1

SMILES | IC50 (Integrin alpha-4/beta-7) [µM] | inhibition [1] | inhibition [2] [%] | inhibition [3] [%] | inhibition [4]
N=C(N)NCCC[C@H](NC(=O)CCCC[C@@H]1SC[C@@H]2NC(=O)N[C@@H]21)C(=O)N[C@@H](CCCNC(=N)N)C(=O)N[C@@H](CCCNC(=N)N)C(=O)N[C@@H](CCCNC(=N)N)C(=O)N[C@@H](CCCNC(=N)N)C(=O)N[C@@H](CCCNC(=N)N)C(=O)N[C@@H](CCCNC(=N)N)C(=O)N[C@@H](CCCNC(=N)N)C(=O)N[C@@H](CCC(=O)O)C(=O)N[C@@H](CCCNC(=N)N)C(=O)N[C@@H](Cc1ccc(-c2ccccc2)cc1)C(=O)O (Biotin-RRRRRRRRER[Bip]-OH) | 7.3 | Active | 80.2 | 91.3 | Active
N=C(N)NCCC[C@H](NC(=O)[C@H](CCCNC(=N)N)NC(=O)[C@H](CCCNC(=N)N)NC(=O)[C@H](CCCNC(=N)N)NC(=O)[C@H](CCCNC(=N)N)NC(=O)[C@H](CCCN=C(N)N)NC(=O)[C@H](CCCN=C(N)N)NC(=O)[C@H](CCCN=C(N)N)NC(=O)CCCC[C@@H]1SC[C@@H]2NC(=O)N[C@@H]21)C(=O)N[C@@H](CCC(=O)O)C(=O)N[C@@H](CCCN=C(N)N)C(=O)N[C@@H](Cc1ccc(C2CCCCC2)cc1)C(=O)O (Biotin-RRRRRRRRER[X1]-OH) | 19 |  |  |  | 
CCc1ccc(-c2ccc(C[C@H](NC(=O)[C@H](CCCNC(=N)N)NC(=O)[C@H](CCC(=O)O)NC(=O)[C@H](CCCNC(=N)N)NC(=O)[C@H](CCCNC(=N)N)NC(=O)[C@H](CCCNC(=N)N)NC(=O)[C@H](CCCNC(=N)N)NC(=O)[C@H](CCCNC(=N)N)NC(=O)[C@H](CCCNC(=N)N)NC(=O)[C@H](CCCNC(=N)N)NC(=O)[C@H](CCCNC(=N)N)NC(=O)CCCC[C@@H]3SC[C@@H]4NC(=O)N[C@@H]43)C(=O)O)cc2)cc1 (Biotin-RRRRRRRRER[X2]-OH) | 14.3 | Active | 58 | 74.2 | Active
